The Km is the substrate concentration at which the rate is half of its maximum.

Data set [1] has as its system NCC(=O)NC(Cc1ccccc1)C(=O)Nc1ccc([N+](=O)[O-])cc1. The data set can be described thus: Michaelis constant against Dipeptidyl aminopeptidase 1. Summed up: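 Cathepsin C diluted 1:200 daily in ice-cold 50 mM citrate pH 5 with 10 mM cysteamine. Gly-Phe p-nitroanilide hydrolysis at 37 °C read at 405 nm (Δε 9900 M⁻¹ cm⁻¹), started by adding substrate to prewarmed enzyme/inhibitor. Irreversible inhibition: enzyme preincubated with varied inhibitor levels, aliquots diluted into substrate over time. k_app from ln(% activity) vs time; Ki and k2 from 1/k_app vs 1/[I].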

A short description of data set [2]: Michaelis constant against leucine aminopeptidase-C.
Data set [3] in a line: Michaelis constant against Leucine aminopeptidase-M.

As for “Dipeptidyl peptidase 1 (Homo sapiens), P53634”, the Km in data set [1] stood at 3100 µM.
For the compound `CC(C)C[C@H](N)C(=O)Nc1ccc([N+](=O)[O-])cc1`, the Km turned out to be 2100 µM in data set [2] and 600 µM in data set [3].
